Assay [1] concerns the target T1, Cathepsin B (Homo sapiens, UniProt P07858). Kind of assay: Inhibition of human cathepsin B. The essentials: (§1)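 Bovine or human cathepsin B, assayed in 20 mM sodium acetate, pH 5.2, with 0.5 mM dithiothreitol and 2% DMSO. The two enzyme sources were used interchangeably. Ki was taken from Dixon plots, with triplicate assays plotted as 1/v versus inhibitor concentration.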

Assay [2] has as its target T2, Calpain-1 catalytic subunit (Homo sapiens, UniProt P07384).
T2 sequence (P07384 whole entry): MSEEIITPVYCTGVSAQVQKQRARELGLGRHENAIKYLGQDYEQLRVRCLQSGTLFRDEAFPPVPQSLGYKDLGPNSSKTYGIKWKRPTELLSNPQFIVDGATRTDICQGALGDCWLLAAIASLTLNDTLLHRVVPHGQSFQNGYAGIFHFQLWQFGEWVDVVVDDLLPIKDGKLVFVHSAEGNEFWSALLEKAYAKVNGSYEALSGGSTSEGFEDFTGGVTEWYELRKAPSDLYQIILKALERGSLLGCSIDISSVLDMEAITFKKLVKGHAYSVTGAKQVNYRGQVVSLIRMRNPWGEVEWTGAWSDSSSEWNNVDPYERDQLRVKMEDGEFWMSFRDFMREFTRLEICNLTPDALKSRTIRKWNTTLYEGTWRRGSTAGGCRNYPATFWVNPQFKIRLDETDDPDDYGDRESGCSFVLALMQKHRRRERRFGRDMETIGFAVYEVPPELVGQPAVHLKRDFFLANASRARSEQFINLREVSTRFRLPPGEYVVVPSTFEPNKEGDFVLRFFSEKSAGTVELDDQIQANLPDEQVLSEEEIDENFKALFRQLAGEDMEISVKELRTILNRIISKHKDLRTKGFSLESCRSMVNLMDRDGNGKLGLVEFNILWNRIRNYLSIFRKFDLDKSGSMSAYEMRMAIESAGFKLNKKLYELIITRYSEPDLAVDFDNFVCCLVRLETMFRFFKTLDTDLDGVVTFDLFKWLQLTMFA
Kind of assay: Inhibition of the cysteine protease human Calpain 1. The essentials: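 Calpain assay in 25 mM Tris, pH 8.0, with 10 mM CaCl₂ and 5% DMSO. […] hydrolysis was read as initial velocity (t = 30-60 s) after a 30 s delay, at room temperature. Five or more inhibitor concentrations (not above 2 × K_obs) were used at two fixed substrate levels. Ki came from Dixon plots (1/v vs I) averaged over triplicates.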

For assay [3], the target named is T1, Cathepsin B. In words: Compound was evaluated for the inhibition of Cathepsin B. The essentials:
as §1

Assay [4] addresses Cathepsin B (Bos taurus, UniProt P07688). In words: Inhibition of bovine cathepsin B. In a few lines: as §1
For assay [5], the target named is T1, Cathepsin B. Kind of assay: Compound was evaluated for the inhibition of Cathepsin B; Gives nonlinear dixon plots. The essentials:
as §1
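Wherever IC is given: measured as membrane permeability of platelets.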

Regarding `CCC(NC(=O)C(CC(C)C)NC(=O)OCc1ccccc1)C(=O)C(=O)NCCCc1ccccc1` (stereo not given), affinity on Cathepsin B [1] was put at a Ki of 200 nM. The IC in the assay listed under Rattus norvegicus came out at 100 µM.
Consider `CCCC(NC(=O)C(CC(C)C)NC(=O)OCc1ccccc1)C(=O)C(=O)NCCCN1CCOCC1` (stereo not given), for which the Ki – broadly, a measure of affinity in units of concentration, obtained from inhibition or displacement – stood at 250 nM in assay [2] and 4200 nM on Cathepsin B [1]. The same molecule yielded an IC in the assay listed under Rattus norvegicus of 18 µM.
In the case of `CCCNC(=O)C(=O)C(Cc1ccccc1)NC(=O)C(CC(C)C)NC(=O)OCc1ccccc1` (stereo not given), the Ki in assay [2] is 350 nM; on Cathepsin B [1], 3000 nM. This molecule returned an IC in the assay listed under Rattus norvegicus of 31 µM.
The matching figures for `CCC(NC(=O)C(CC(C)C)NC(=O)OCc1ccccc1)C(=O)C(=O)NCCCN1CCOCC1` (stereo not given): 140 nM, 6900 nM and 45 µM.
As for `CCC(NC(=O)C(CC(C)C)NC(=O)OCc1ccccc1)C(=O)C(=O)NCCOCCO` (stereo not given), the Ki at Cathepsin B [1] was 2000 nM. Moreover, the IC in the assay listed under Rattus norvegicus was 58 µM.
For the molecule `CC(C)CC(NC(=O)C(c1ccccc1)c1ccccc1)C(=O)NC(Cc1ccccc1)C(=O)C(=O)NCc1ccccn1` (stereo not given), the results for the Ki (in assay [2]; at Cathepsin B [1]) were 1100 nM and 2200 nM, respectively. Besides, in the assay listed under Rattus norvegicus, the IC is more than 300 µM.
The molecule `CCNC(=O)C(=O)C(Cc1ccccc1)NC(=O)C(CC(C)C)NC(=O)OCc1ccccc1` (stereo not given) registered an inhibition constant Ki at Cathepsin B [1] of 6000 nM. For the same molecule, the IC in the assay filed under Rattus norvegicus stood at 22 µM.
Turning to `CCC(NC(=O)C(CC(C)C)NC(=O)OCc1ccccc1)C(=O)C(=O)NCC1(C)CC(O)CC(C)(C)C1` (stereo not given), the Ki in assay [2] turned out to be 420 nM; at Cathepsin B [1], 890 nM. In the assay filed under Rattus norvegicus, this molecule gave an IC of 103 µM.
On to `CC(C)CC(NC(=O)OCc1ccccc1)C(=O)NC(Cc1ccccc1)C(=O)C(=O)NCc1ccccc1` (stereo not given), for which the affinity on Cathepsin B [3] corresponds to a Ki of 4600 nM. Moreover, in the assay listed under Rattus norvegicus, the IC was more than 300 µM.
Consider `CC(C)CC(NC(=O)OCc1ccccc1)C(=O)NC(Cc1ccccc1)C(=O)C(=O)NCCCN1CCOCC1` (stereo not given), for which the inhibition constant (Ki) came out at 120 nM in assay [2] and 13000 nM on Cathepsin B [1]. Besides, in the assay filed under Rattus norvegicus, the IC turned out to be 54 µM.
Turning to `CCC(NC(=O)C(CC(C)C)NC(=O)OCc1ccccc1)C(=O)C(=O)NCCc1c[nH]c2ccccc12` (stereo not given), the Ki was determined as 300 nM in assay [2] and 31 nM on Cathepsin B [4]. Moreover, the IC in the assay listed under Rattus norvegicus is 180 µM.
In turn, `CCC(NC(=O)C(CC(C)C)NC(=O)OCc1ccccc1)C(=O)C(=O)NCCCCCO` (stereo not given) displayed an inhibitory constant (Ki) at Cathepsin B [1] of 280 nM. Besides, the IC in the assay filed under Rattus norvegicus amounted to 54 µM.
For `CCC(NC(=O)C(CC(C)C)NC(=O)OCc1ccccc1)C(=O)C(=O)NCc1ccccn1` (stereo not given), the Ki in assay [2] came to 640 nM; at Cathepsin B [1], 3000 nM. In the assay filed under Rattus norvegicus, this molecule yielded an IC of 110 µM.
The matching figures for `CCC(NC(=O)C(CC(C)C)NC(=O)OCc1ccccc1)C(=O)C(=O)NCc1ccncc1` (stereo not given): 1100 nM, 6400 nM and 54 µM.
Take `CCC(NC(=O)C(CC(C)C)NC(=O)C(c1ccccc1)c1ccccc1)C(=O)C(=O)NCc1ccccn1` (stereo not given): in the assay listed under Rattus norvegicus, the IC was 88 µM.
As to `CCC(NC(=O)C(CC(C)C)NC(=O)OCc1ccccc1)C(=O)C(=O)NCc1nccc2ccccc12` (stereo not given), the Ki in assay [2] was found to be 250 nM; at Cathepsin B [1] it was 300 nM.
Regarding `CC(C)CC(NC(=O)OCc1ccccc1)C(=O)NC(Cc1ccccc1)C(=O)C(=O)NCC(O)c1ccccc1` (stereo not given), the Ki was found to be 1300 nM in assay [2] and 2100 nM at Cathepsin B [1]. The same molecule showed an IC in the assay filed under Rattus norvegicus of 44 µM.
At Cathepsin B [1], `CCC(NC(=O)C(CC(C)C)NC(=O)OCc1ccccc1)C(=O)C(=O)NCc1cccnc1` (stereo not given) showed a Ki of 1200 nM. Besides, the IC in the assay filed under Rattus norvegicus is more than 300 µM.
`CCCNC(=O)C(=O)C(CC)NC(=O)C(CC(C)C)NC(=O)OCc1ccccc1` (stereo not given) gave an IC in the assay filed under Rattus norvegicus of 70 µM.
Turning to `CCC(NC(=O)C(CC(C)C)NC(=O)OCc1ccccc1)C(=O)C(=O)NCc1ccccc1` (stereo not given), affinity at Cathepsin B [1] was put at a Ki of 2000 nM. This molecule returned an IC in the assay listed under Rattus norvegicus of 30 µM.
As to `CCCC(NC(=O)C(CC(C)C)NC(=O)OCc1ccccc1)C(=O)C(=O)NCc1ccccn1` (stereo not given), the Ki is 19 nM in assay [2] and 750 nM at Cathepsin B [1].
Take `CCC(NC(=O)C(CC(C)C)NC(=O)OCc1ccccc1)C(=O)C(=O)NCCc1ccc(O)cc1` (stereo not given): the figures for the Ki (in assay [2]; at Cathepsin B [5]) were 380 nM and “Non linear Dixon plots”, respectively. This molecule also displayed an IC in the assay listed under Rattus norvegicus of 23 µM.
Turning to `CCC(NC(=O)C(CC(C)C)NC(=O)OCc1ccccc1)C(=O)C(=O)NCCc1ccc(OC)cc1` (stereo not given), the results for the Ki (in assay [2]; on Cathepsin B [1]) were 120 nM and 440 nM, respectively.
`CCC(NC(=O)C(CC(C)C)NC(=O)OCc1ccccc1)C(=O)C(=O)NCc1cc(OC)cc(OC)c1` (stereo not given): the Ki was determined as 2300 nM in assay [2] and 1800 nM on Cathepsin B [1]. The molecule also returned an IC in the assay listed under Rattus norvegicus of 30 µM.
Turning to `CCC(NC(=O)C(CC(C)C)NC(=O)OCc1ccccc1)C(=O)C(=O)NCCCn1ccnc1` (stereo not given), the Ki in assay [2] stood at 290 nM; at Cathepsin B [1], 9900 nM.
Consider `CCC(NC(=O)C(CC(C)C)NC(=O)OCc1ccccc1)C(=O)C(=O)NCCO` (stereo not given), for which the Ki in assay [2] came to 800 nM; on Cathepsin B [1], 4500 nM. Also, the IC in the assay filed under Rattus norvegicus is 78 µM.
In the case of `CCC(NC(=O)C(CC(C)C)NC(=O)OCc1ccccc1)C(=O)C(=O)NCCc1ccccc1` (stereo not given), the affinity at Cathepsin B [1], expressed as Ki, was 1300 nM. The IC in the assay listed under Rattus norvegicus was found to be 50 µM.
Take `CCC(NC(=O)C(CC(C)C)NC(=O)OCc1ccccc1)C(=O)C(=O)NCCc1ccccn1` (stereo not given): affinity in assay [2] was put at a Ki of 410 nM. Moreover, the IC in the assay listed under Rattus norvegicus amounted to 70 µM.
`CC(C)CC(NC(=O)OCc1ccccc1)C(=O)NC(Cc1ccccc1)C(=O)C(=O)NCCc1ccccc1` (stereo not given) came in with a Ki on Cathepsin B [3] of 9300 nM. Moreover, in the assay listed under Rattus norvegicus, the IC was 100 µM.
Regarding `CCC(NC(=O)C(CC(C)C)NC(=O)OCc1ccccc1)C(=O)C(=O)NCCc1cccc(OC)c1` (stereo not given), the results for the Ki (in assay [2]; at Cathepsin B [1]) were 110 nM and 310 nM, respectively.
In the case of `CCC(NC(=O)C(CC(C)C)NC(=O)C(c1ccccc1)c1ccccc1)C(=O)C(=O)NCC(O)c1ccccc1` (stereo not given), the Ki in assay [2] came out at 750 nM; at Cathepsin B [4], 170 nM. This molecule also came in with an IC in the assay filed under Rattus norvegicus of 180 µM.
On to `CCC(NC(=O)C(CC(C)C)NC(=O)OCc1ccccc1)C(=O)C(=O)NCc1ccco1` (stereo not given), for which the inhibition constant Ki in assay [2] came out at 800 nM; at Cathepsin B [1] it was 6000 nM. In the assay filed under Rattus norvegicus, this molecule returned an IC of 58 µM.
Take `CCC(NC(=O)C(CC(C)C)NC(=O)OCc1ccccc1)C(=O)C(=O)NCC(O)c1ccccc1` (stereo not given): the Ki is 1100 nM in assay [2] and 370 nM on Cathepsin B [1]. The IC in the assay filed under Rattus norvegicus stood at 69 µM.
Taken in the same sequence, the figures for `CCC(NC(=O)C(CC(C)C)NC(=O)OCc1ccccc1)C(=O)C(=O)NCC1CCCO1` (stereo not given) were 330 nM, 4500 nM and 22 µM.
As to `CCNC(=O)C(=O)C(CC)NC(=O)C(CC(C)C)NC(=O)OCc1ccccc1` (stereo not given), at Cathepsin B [1], the Ki came out at 2400 nM. The molecule further had an IC in the assay filed under Rattus norvegicus of 100 µM.
On to `CCC(NC(=O)C(CC(C)C)NC(=O)OCc1ccccc1)C(=O)C(=O)NCCCN1CCc2ccccc2C1` (stereo not given), for which the results for the Ki (in assay [2]; at Cathepsin B [1]) were 310 nM and 8000 nM, respectively.
`CCC(NC(=O)C(CC(C)C)NC(=O)OCc1ccccc1)C(=O)C(=O)NCCN1CCOCC1` (stereo not given): the Ki amounted to 1000 nM in assay [2] and 2500 nM at Cathepsin B [1]. In the assay listed under Rattus norvegicus, this molecule showed an IC of 23 µM.

(Values after ChEMBL document CHEMBL1129436, “Novel peptidyl alpha-keto amide inhibitors of calpains and other cysteine proteases” (J Med Chem, 1996).)
